In ChEMBL document CHEMBL5653631, “A Potent and Selective ULK1 Inhibitor Suppresses Autophagy and Sensitizes Cancer Cells to Nutrient Stress” (iScience, 2018):
Each block holds one molecule with its values, some of them ahead of it.

Assays:
[1] = biological target: Insulin receptor-related protein (Homo sapiens) (UniProt P14616); assay: Inhibition of human recombinant IRR at 500 nM related to control ULK1
[2] = biological target: PAS domain-containing serine/threonine-protein kinase (Homo sapiens) (UniProt Q96RG2); assay: Inhibition of human recombinant PASK at 500 nM related to control ULK1
Sequence of PAS domain-containing serine/threonine-protein kinase (Homo sapiens) (Q96RG2 whole entry, the tested form may be a part): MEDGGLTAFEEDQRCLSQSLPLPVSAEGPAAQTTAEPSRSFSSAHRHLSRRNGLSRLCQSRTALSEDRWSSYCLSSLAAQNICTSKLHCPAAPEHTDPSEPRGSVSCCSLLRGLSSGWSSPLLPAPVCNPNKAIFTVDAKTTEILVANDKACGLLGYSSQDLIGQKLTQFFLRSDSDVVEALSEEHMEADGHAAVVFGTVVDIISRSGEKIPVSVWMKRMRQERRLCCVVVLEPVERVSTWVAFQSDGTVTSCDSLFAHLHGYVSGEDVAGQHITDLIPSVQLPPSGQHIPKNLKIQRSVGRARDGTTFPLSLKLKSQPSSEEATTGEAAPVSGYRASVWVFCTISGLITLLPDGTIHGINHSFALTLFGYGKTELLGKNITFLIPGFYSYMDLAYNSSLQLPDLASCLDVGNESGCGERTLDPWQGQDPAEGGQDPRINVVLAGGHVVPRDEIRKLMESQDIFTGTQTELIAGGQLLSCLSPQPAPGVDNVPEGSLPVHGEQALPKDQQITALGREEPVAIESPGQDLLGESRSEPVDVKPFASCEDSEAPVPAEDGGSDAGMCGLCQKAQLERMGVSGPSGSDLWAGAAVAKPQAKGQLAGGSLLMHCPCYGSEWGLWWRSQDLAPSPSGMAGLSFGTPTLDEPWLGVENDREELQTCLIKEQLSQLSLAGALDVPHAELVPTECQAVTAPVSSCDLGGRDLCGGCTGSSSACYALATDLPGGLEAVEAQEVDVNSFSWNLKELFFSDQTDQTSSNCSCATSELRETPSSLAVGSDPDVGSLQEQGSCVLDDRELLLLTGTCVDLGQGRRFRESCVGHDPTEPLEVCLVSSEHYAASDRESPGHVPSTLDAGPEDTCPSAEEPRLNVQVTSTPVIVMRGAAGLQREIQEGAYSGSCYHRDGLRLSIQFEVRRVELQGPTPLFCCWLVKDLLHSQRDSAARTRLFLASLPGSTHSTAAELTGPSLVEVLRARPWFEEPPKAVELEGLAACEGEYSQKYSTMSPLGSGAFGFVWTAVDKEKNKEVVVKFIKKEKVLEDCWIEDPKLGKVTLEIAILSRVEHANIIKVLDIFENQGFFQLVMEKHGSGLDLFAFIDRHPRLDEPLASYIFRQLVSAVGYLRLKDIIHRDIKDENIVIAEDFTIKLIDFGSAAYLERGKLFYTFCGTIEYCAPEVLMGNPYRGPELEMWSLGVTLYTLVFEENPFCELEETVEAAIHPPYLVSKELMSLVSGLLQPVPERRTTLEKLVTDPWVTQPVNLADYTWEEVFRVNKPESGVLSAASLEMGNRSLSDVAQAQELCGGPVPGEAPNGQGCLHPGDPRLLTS

[3] = biological target: Maternal embryonic leucine zipper kinase (Homo sapiens) (UniProt Q14680); assay: Inhibition of human recombinant MELK at 500 nM related to control ULK1
Sequence of Maternal embryonic leucine zipper kinase (Homo sapiens) (Q14680 whole entry, looked up): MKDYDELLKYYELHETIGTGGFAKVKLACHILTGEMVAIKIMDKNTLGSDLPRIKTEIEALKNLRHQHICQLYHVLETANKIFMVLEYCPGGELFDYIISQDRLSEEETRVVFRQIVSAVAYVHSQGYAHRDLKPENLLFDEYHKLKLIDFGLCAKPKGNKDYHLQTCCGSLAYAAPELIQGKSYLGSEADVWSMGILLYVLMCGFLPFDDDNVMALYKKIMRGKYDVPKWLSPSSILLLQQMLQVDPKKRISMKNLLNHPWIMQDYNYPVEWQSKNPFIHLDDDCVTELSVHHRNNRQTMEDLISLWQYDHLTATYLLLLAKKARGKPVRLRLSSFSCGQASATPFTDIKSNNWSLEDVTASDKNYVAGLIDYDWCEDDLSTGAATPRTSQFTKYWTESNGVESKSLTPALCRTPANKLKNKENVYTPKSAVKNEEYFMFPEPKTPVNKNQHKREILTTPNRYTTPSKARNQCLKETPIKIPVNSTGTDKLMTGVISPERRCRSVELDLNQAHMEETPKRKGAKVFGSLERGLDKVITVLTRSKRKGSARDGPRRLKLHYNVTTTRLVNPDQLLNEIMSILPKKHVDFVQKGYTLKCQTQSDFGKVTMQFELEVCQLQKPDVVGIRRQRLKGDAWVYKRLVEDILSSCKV

[4] = biological target: T1, Tyrosine-protein kinase ZAP-70 (Homo sapiens) (UniProt P43403); assay: Inhibition of human recombinant ZAP70 at 15 nM related to control ULK1
T1 sequence (whole entry): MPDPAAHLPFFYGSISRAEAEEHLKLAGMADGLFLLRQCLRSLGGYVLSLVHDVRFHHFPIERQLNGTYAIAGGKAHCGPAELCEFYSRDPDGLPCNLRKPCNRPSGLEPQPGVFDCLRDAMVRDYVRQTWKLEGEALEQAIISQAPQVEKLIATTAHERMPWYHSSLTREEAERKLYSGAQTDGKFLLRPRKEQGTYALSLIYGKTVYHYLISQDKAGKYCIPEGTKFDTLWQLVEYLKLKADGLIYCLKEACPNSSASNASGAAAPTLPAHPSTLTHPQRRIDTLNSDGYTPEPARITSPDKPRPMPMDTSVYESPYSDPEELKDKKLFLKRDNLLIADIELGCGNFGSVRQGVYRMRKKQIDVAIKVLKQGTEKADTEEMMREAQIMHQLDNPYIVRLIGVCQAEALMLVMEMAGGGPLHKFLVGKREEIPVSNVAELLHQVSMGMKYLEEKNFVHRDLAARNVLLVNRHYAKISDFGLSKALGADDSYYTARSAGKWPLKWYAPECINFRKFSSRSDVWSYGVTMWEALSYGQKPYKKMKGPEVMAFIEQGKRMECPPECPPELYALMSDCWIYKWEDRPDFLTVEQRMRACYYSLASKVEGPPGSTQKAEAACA

[5] = biological target: MAP kinase-activated protein kinase 3 (Homo sapiens) (UniProt Q16644); assay: Inhibition of human recombinant MAPKAPK3 at 15 nM related to control ULK1
Sequence of MAP kinase-activated protein kinase 3 (Homo sapiens) (Q16644 whole entry, looked up): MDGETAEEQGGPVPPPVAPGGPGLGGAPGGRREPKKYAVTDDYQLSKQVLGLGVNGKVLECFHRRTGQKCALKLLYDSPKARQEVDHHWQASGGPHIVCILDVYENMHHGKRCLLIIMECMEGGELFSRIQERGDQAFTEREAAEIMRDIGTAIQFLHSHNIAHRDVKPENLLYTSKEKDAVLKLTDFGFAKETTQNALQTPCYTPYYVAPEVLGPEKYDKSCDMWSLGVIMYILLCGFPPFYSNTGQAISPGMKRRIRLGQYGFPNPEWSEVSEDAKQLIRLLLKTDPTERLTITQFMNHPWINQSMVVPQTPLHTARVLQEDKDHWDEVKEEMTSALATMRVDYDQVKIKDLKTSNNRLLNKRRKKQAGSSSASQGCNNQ

[6] = biological target: Leucine-rich repeat serine/threonine-protein kinase 2 (Homo sapiens) (UniProt Q5S007); assay: Inhibition of human recombinant LRRK2 at 15 nM in presence of ATP by radiometric assay relative to control
[7] = biological target: STE20-like serine/threonine-protein kinase (Homo sapiens) (UniProt Q9H2G2); assay: Inhibition of human recombinant SLK at 15 nM related to control ULK1
[8] = biological target: T2, NUAK family SNF1-like kinase 1 (Homo sapiens) (UniProt O60285); assay: Inhibition of human recombinant NuaK1 at 15 nM in presence of ATP by radiometric assay relative to control
T2 sequence (whole entry): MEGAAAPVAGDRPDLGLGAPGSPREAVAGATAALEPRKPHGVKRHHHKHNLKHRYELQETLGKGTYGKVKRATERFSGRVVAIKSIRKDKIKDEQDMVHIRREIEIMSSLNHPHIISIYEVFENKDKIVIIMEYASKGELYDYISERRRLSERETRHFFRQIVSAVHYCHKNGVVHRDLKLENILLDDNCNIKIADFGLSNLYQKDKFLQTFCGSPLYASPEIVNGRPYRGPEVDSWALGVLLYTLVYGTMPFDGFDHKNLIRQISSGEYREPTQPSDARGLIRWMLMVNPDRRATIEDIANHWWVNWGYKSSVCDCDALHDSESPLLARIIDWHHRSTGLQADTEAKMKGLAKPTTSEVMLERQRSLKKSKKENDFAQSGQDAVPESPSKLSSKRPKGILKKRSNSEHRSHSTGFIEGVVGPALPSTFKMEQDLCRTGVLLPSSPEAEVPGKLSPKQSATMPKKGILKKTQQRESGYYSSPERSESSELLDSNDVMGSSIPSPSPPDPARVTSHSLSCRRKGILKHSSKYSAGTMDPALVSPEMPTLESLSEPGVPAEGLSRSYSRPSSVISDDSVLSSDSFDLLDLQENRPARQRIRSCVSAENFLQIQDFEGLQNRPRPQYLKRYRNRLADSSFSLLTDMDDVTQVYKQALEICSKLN

[9] = biological target: Cyclin-dependent kinase 3 (Homo sapiens) (UniProt Q00526); assay: Inhibition of human recombinant CDK3 at 15 nM related to control ULK1
[10] = biological target: [Pyruvate dehydrogenase (acetyl-transferring)] kinase isozyme 4, mitochondrial (Homo sapiens) (UniProt Q16654); assay: Inhibition of human recombinant PDHK4 at 15 nM related to control ULK1
Sequence of [Pyruvate dehydrogenase (acetyl-transferring)] kinase isozyme 4, mitochondrial (Homo sapiens) (Q16654 whole entry, looked up): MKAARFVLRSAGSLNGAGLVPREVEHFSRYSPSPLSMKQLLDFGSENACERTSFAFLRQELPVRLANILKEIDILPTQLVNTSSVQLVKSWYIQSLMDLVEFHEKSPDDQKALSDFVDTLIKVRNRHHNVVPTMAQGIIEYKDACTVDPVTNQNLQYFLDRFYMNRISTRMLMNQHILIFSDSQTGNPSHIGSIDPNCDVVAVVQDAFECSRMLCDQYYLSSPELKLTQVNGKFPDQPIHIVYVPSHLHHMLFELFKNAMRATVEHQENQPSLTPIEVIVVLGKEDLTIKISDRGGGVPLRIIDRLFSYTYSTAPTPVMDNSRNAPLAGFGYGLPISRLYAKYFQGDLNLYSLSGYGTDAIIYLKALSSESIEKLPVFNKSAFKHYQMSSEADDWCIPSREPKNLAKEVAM

[11] = biological target: Mitogen-activated protein kinase 1 (Homo sapiens) (UniProt P28482); assay: Inhibition of human recombinant Erk2 at 40 nM related to control ULK1
Sequence of Mitogen-activated protein kinase 1 (Homo sapiens) (P28482 whole entry): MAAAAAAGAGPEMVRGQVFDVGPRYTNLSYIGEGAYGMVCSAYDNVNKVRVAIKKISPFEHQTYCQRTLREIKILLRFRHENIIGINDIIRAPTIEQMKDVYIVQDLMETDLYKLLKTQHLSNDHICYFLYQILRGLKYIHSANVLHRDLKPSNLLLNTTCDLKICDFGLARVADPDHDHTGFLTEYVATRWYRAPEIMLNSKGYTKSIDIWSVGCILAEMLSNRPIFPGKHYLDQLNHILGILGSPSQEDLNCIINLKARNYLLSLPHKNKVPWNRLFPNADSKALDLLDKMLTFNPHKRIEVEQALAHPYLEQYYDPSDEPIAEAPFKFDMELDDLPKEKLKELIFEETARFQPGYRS

[12] = biological target: RAC-alpha serine/threonine-protein kinase (Homo sapiens) (UniProt P31749); assay: Inhibition of human recombinant AKT1 at 40 nM in presence of ATP by radiometric assay relative to control
Sequence of RAC-alpha serine/threonine-protein kinase (Homo sapiens) (P31749 whole entry): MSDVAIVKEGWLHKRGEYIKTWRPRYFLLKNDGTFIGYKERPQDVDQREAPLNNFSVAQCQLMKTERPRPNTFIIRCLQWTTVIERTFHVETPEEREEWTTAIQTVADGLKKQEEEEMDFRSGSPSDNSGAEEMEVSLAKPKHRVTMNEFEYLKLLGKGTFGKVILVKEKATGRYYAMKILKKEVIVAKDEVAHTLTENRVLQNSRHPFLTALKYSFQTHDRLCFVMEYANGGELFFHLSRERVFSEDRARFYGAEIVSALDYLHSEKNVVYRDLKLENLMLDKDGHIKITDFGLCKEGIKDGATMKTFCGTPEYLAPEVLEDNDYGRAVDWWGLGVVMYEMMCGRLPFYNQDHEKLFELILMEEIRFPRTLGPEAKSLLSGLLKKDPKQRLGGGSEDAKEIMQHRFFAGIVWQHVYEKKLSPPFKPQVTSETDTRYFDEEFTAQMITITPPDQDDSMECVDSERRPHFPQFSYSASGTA
Outline: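 Panel of 327 recombinant human kinases in radiometric activity assays, each screened in duplicate at a single inhibitor concentration; percent activity remaining relative to vehicle control, percent inhibition taken as 100 minus activity remaining.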

[13] = biological target: T3, Inhibitor of nuclear factor kappa-B kinase subunit epsilon (Homo sapiens) (UniProt Q14164); assay: Inhibition of human recombinant IKKe at 40 nM related to control ULK1
T3 sequence (whole entry): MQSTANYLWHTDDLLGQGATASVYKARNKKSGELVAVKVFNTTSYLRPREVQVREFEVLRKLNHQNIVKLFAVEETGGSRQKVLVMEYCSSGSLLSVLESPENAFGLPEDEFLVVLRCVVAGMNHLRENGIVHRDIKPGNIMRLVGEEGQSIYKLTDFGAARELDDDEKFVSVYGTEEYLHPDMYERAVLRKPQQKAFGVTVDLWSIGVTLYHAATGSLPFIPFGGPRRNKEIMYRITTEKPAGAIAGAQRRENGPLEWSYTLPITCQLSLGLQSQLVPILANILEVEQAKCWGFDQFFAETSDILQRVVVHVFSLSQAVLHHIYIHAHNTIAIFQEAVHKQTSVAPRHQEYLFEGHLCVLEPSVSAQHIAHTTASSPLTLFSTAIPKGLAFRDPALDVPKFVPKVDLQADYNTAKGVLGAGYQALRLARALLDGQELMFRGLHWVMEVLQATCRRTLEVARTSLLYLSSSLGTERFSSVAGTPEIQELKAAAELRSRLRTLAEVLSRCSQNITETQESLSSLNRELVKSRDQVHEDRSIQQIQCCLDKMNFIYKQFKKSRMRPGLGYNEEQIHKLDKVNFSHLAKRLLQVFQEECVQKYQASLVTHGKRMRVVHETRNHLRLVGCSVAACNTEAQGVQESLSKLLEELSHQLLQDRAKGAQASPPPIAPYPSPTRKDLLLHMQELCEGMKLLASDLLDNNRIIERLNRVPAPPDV

Sequence of Insulin receptor-related protein (Homo sapiens) (P14616 27-742 limits assumed): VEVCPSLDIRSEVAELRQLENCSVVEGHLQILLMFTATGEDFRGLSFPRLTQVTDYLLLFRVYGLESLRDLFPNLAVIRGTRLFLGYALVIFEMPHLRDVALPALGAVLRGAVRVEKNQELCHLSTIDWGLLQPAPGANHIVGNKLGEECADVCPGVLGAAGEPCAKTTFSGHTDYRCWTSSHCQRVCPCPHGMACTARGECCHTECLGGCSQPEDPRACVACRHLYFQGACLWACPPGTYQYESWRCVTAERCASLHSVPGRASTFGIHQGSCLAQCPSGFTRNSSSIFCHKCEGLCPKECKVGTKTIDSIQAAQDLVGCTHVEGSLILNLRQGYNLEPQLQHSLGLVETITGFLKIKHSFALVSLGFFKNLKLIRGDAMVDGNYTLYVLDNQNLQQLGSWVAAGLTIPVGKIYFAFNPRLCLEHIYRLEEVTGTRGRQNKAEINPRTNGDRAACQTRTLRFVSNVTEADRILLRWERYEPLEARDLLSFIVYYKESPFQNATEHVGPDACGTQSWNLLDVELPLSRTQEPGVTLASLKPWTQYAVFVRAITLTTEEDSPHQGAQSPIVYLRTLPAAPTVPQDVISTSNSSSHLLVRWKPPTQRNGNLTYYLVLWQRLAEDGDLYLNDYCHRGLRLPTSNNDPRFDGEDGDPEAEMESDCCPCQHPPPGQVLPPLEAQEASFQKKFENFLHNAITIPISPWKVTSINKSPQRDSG
Sequence of Insulin receptor-related protein (Homo sapiens) (P14616 747-1297 limits assumed): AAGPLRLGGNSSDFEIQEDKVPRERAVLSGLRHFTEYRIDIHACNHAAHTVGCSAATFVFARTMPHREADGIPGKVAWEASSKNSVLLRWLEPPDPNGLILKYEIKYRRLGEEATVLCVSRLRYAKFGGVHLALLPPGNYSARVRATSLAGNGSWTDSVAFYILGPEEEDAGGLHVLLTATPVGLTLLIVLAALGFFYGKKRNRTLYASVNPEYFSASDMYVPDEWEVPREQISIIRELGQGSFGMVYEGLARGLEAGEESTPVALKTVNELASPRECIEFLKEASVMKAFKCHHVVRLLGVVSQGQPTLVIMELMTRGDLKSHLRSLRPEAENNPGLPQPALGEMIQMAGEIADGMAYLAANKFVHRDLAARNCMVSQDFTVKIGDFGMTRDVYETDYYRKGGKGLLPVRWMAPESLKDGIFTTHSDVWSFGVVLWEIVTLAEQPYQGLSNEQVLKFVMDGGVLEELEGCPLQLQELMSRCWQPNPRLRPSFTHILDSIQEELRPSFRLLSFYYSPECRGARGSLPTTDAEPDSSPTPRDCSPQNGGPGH

fold change (FC) [1]: 0.12 | fold change (FC) [2]: 0.14 | fold change (FC) [3]: 0
SMILES: CNC(=O)c1ccccc1Oc1nc(Nc2cc(OC)c(OC)c(OC)c2)ncc1Br

fold change (FC) [4]: 0 | fold change (FC) [5]: 0 | inhibition [6]: 3% | fold change (FC) [7]: 0.25 | inhibition [8]: 27% | fold change (FC) [9]: 0.06 | fold change (FC) [10]: 0.02
SMILES: CC(C)[C@H](NC(=O)c1cc(-c2cnn3cc(-c4ccc(OCCN5CCCCC5)cc4)cnc23)cs1)C(F)(F)F

fold change (FC) [11]: 0 | inhibition [12]: 0% | fold change (FC) [13]: 0.41
SMILES: O=C(N[C@@H](C1CC1)C(F)(F)F)c1cc(-c2cnn3cc(-c4ccc(F)cc4)cnc23)cs1
